Published values gathered from unrelated publications.
Compare with care: the assays were run in different laboratories.
Target: Serine/threonine-protein kinase SIK2 (SIK2, Homo sapiens, UniProt Q9H0K1)

| Structure (SMILES) | observed | technique | concentration | remaining binding |
| --- | --- | --- | --- | --- |
| c1cncc(-c2cccc(Nc3nccc(NC4CCCCC4)n3)c2)c1 | binding | competition with immobilised ligand | 10 µM | 73% |
| F[C@@H]1CCN(c2nccc(-c3cnn4ncccc34)n2)C1 | binding | – | 1 µM | 100% |
| CC(=O)Nc1c(C(C)=O)c(=O)n(C)c2nc(-c3ccc(Cl)cc3Cl)c(-c3ccc(Cl)cc3)cc12 | cell-free assay | competition with immobilised ligand | 1 µM | 100% |
| Cc1cnn2ncc(-c3ccnc(N(C)C)n3)c2c1 | binding | – | 1 µM | 100% |
| O=C(c1ccc(Nc2ncc(Cl)c(-c3ccc(Cl)s3)n2)cc1)N1CCC(N2CCCC2)CC1 | binding | competition with immobilised ligand | 1 µM | 21% |
| CN(C)c1nccc(-c2cnc3ncccn23)n1 | binding | – | 1 µM | 100% |
| CCC(=N\O)/C(C)=C/c1ccc(F)cc1 | cell-free assay | competition with immobilised ligand | 1 µM | 100% |
| C[C@@H](c1ccc(-n2cnc3c(N)ncnc32)cc1)N1CCc2nn(C)c(Cc3ccccc3)c2C1=O | binding | competition with immobilised ligand | 0.1 µM | 73% |
| O=C(NCCCN1CCOCC1)c1ccc(Nc2ncc(Cl)c(-c3ccc(Cl)s3)n2)cc1 | binding | competition with immobilised ligand | 1 µM | 37% |
| COCCOc1nc(-c2ccc(Cl)nc2)nc2c1CN(C(=O)c1ncn3ccccc13)CC2 | cell-free assay | competition with immobilised ligand | 0.1 µM | 100% |
| CC1CCCN1c1nccc(-c2cnn3ncccc23)n1 (stereo not shown) | binding | – | 1 µM | 90% |
| COc1ccc2c(c1)O[C@@H](c1ccc(OC)c(OC)c1)C[C@H]2NC(=O)C1(c2ccc3c(c2)OC(F)(F)O3)CC1 | cell-free assay | competition with immobilised ligand | 1 µM | 95% |
| COc1cnc(Nc2cccc(S(N)(=O)=O)c2)nc1N1CCN(c2ccccc2)CC1 | binding | competition with immobilised ligand | 1 µM | 100% |
| COc1ccnn2ncc(-c3ccnc(N(C)C)n3)c12 | binding | – | 1 µM | 92% |
| O=S(=O)(NC1CCC(c2cc(F)ccc2F)(S(=O)(=O)c2ccc(Cl)cc2)CC1)C(F)(F)F (stereo not shown) | cell-free assay | competition with immobilised ligand | 1 µM | 100% |
| O=C(NCCCN1CCOCC1)c1ccc(Nc2nccc(-c3cc4ccccc4s3)n2)cc1 | binding | competition with immobilised ligand | 1 µM | 51% |
| N[C@H]1CCN(c2nccc(-c3cnn4ncccc34)n2)C1 | binding | – | 1 µM | 87% |
| O=C(NCC1CCOCC1)c1n[nH]cc1NC(=O)c1c(F)cccc1F | binding | competition with immobilised ligand | 1 µM | 83% |
| CN1CCN(c2cnc3c(C4CCN(C(=O)c5ccc(OC(F)(F)F)cc5N)CC4)ncnc3c2)CC1 | cell-free assay | competition with immobilised ligand | 1 µM | 100% |
| CN(C)c1ncc(F)c(-c2cnn3ncccc23)n1 | binding | – | 1 µM | 100% |
| C[C@@H](c1cccc(C#N)c1)n1cc(Cl)cc(C(N)=O)c1=N | cell-free assay | competition with immobilised ligand | 1 µM | 100% |
| Nc1ncc2c(n1)-c1c([nH]c3ccc(C#CC4CC4)cc13)CCCC2 | binding | competition with immobilised ligand | 1 µM | 81% |
